Each block holds one compound with its values, some of them ahead of it. Activity calls are given as the source filed them. No cut-off for these calls is given here.
Experiments:
PC-3 [1] = test: Induction of apoptosis in human PC3 cells assessed as early apoptotic cells at 10 uM incubated for 24 hrs by annexin V-FITC and propidium iodide staining based flow cytometry analysis (reference value: 0.24 %); assay type: functional
JeKo-1 = test: Antiproliferative activity against human JeKo1 cells assessed as reduction in cell viability at 10 uM incubated for 48 hrs by cell titer-glo assay; assay type: functional, cell-based
Procedure, shortened: (§1)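 Cells plated and treated 24 h later with 10 µM compound for 48 h; viable cells quantified by CellTiter-Glo ATP luminescence. Expressed as percentage of viable cells relative to untreated; mean ± SD of three independent experiments, each in triplicate.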

LN-229 [2] = test: Antiproliferative activity against human LN229 cells assessed as reduction in cell viability at 10 uM incubated for 48 hrs by cell titer-glo assay; assay type: functional, cell-based; procedure, shortened: as §1
U-87 MG [3] = test: Antiproliferative activity against human U87MG cells assessed as reduction in cell viability at 10 uM incubated for 48 hrs by cell titer-glo assay; assay type: functional, cell-based; conditions: U-87MG ATCC; procedure, shortened: as §1
Z-138 [4] = test: Antiproliferative activity against human Z138 cells assessed as reduction in cell viability at 10 uM incubated for 48 hrs by cell titer-glo assay; assay type: functional, cell-based; procedure, shortened: as §1
Homo sapiens = organism: Homo sapiens; test: Antiproliferative activity against human UPN2 cells assessed as reduction in cell viability at 10 uM incubated for 48 hrs by cell titer-glo assay; assay type: functional, cell-based; procedure, shortened: as §1
PC-3 [5] = test: Antiproliferative activity against human PC3 cells assessed as reduction in cell viability at 10 uM incubated for 48 hrs by cell titer-glo assay; assay type: functional, cell-based; procedure, shortened: as §1
PC-3 [6] = test: Induction of cell morphological changes in human PC3 cells assessed as random membrane blebbing at 10 uM incubated for 24 to 48 hrs by phase contrast microscopy; assay type: functional, cell-based
Procedure, shortened: (§2)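 LN229 and PC3 cells exposed to 10 µM compound for the indicated time-points, then imaged live by phase-contrast microscopy for morphology.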

LN-229 [7] = test: Induction of cell morphological changes in human LN229 cells assessed as random membrane blebbing at 10 uM incubated for 24 to 48 hrs by phase contrast microscopy; assay type: functional, cell-based; procedure, shortened: as §2
Z-138 [8] = test: Antiproliferative activity against human Z138 cells assessed as reduction in cell viability incubated for 48 hrs by cell titer-glo assay; assay type: functional, cell-based; conditions: Z-138, 48 h
Procedure, shortened: (§3)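 Dose-response: cells plated, treated 24 h later for 48 h, then ATP measured by CellTiter-Glo luminescence. IC50 given as mean ± SD from three independent experiments, each in triplicate. Fibroblasts came from individuals. Cells were kept in RPMI or DMEM with 10% heat-inactivated FBS and penicillin/streptomycin at 37 °C, 5% CO2.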

LN-229 [9] = test: Antiproliferative activity against human LN229 cells assessed as reduction in cell viability incubated for 48 hrs by cell titer-glo assay; assay type: functional, cell-based; conditions: LN-229, 48 h; procedure, shortened: as §3
MCF7 = test: Antiproliferative activity against human MCF7 cells assessed as reduction in cell viability incubated for 48 hrs by cell titer-glo assay; assay type: functional, cell-based; conditions: MCF7, 48 h; procedure, shortened: as §3
Fibroblast = test: Cytotoxicity against human Fibroblast assessed as reduction in cell viability incubated for 48 hrs by cell titer-glo assay; assay type: cell-based; procedure, shortened: as §3
Jurkat = test: Cell cycle arrest in human Jurkat cells assessed as decrease in cell accumulation at G2 phase at 10 uM incubated for 24 hrs by propidium iodide staining based flow cytometry analysis; assay type: functional
U-87 MG [10] = test: Cell cycle arrest in human U87MG cells assessed as increase in cell accumulation at G0/G1 phase at 10 uM incubated for 24 hrs by propidium iodide staining based flow cytometry analysis; assay type: functional; conditions: U-87MG ATCC
LN-229 [11] = test: Cell cycle arrest in human LN229 cells assessed as cell accumulation at G2/M phase at 10 uM incubated for 24 hrs by propidium iodide staining based flow cytometry analysis relative to control; assay type: functional
LN-229 [12] = test: Cell cycle arrest in human LN229 cells assessed as cell accumulation at G1 phase at 10 uM incubated for 48 hrs by propidium iodide staining based flow cytometry analysis relative to control; assay type: functional
LN-229 [13] = test: Cell cycle arrest in human LN229 cells assessed as cell accumulation at G2/M phase at 10 uM incubated for 48 hrs by propidium iodide staining based flow cytometry analysis relative to control; assay type: functional
PC-3 [14] = test: Cell cycle arrest in human PC3 cells assessed as cell accumulation at G2/M phase at 10 uM incubated for 24 hrs by propidium iodide staining based flow cytometry analysis relative to control; assay type: functional
LN-229 [15] = test: Induction of cellular senescence in human LN229 cells assessed as increase in beta-gal-positive cells at 10 uM incubated for 24 hrs by X-Gal staining based microscopic assay relative to control; assay type: functional
PC-3 [16] = test: Induction of cellular senescence in human PC3 cells assessed as cells with irregular shape at 10 uM incubated for 24 hrs by phase contrast microscopy; assay type: functional, cell-based
Procedure, shortened: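 LN229 and PC3 cells, 12×10^4 per well in 6-well plates, treated with 10 µM compound for 24 h. Senescence-associated β-gal staining: fixed in 2% formaldehyde/0.2% glutaraldehyde for 10 min at RT, stained with 1 mg/mL X-gal at 37 °C for 24 h without CO2. Blue cells counted in at least 10 fields at 10x and given as percent of total; four independent experiments. Morphology viewed by phase contrast at ×100.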

SW480 = test: Induction of apoptosis in human SW480 cells assessed as increase in caspase-3/7 activation at 10 uM incubated for 48 hrs by luminometric caspase-glo 3/7 assay; assay type: functional, cell-based
Procedure, shortened: (§4)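 Cells in RPMI or DMEM with 10% heat-inactivated FBS and penicillin/streptomycin, 37 °C, 5% CO2, treated with 10 µM compound for 48 h. Caspase-3 and caspase-7 activity read by luminescent Caspase-Glo 3/7 assay, reported as fold induction over untreated cells; mean ± SD of three independent experiments, each in triplicate.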

LN-229 [17] = test: Induction of apoptosis in human LN229 cells assessed as increase in caspase-3/7 activation at 10 uM incubated for 48 hrs by luminometric caspase-glo 3/7 assay; assay type: functional, cell-based; procedure, shortened: as §4
LN-229 [18] = test: Induction of mitochondrial membrane potential loss in human LN229 cells at 10 uM measured upto 48 hrs by JC-1 staining based flow cytometry analysis; assay type: functional, cell-based
Procedure, shortened: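 LN229 cells seeded at 5×10^5 cells/mL and adhered overnight, then given medium with 10 µM compound for the indicated time-points. Readout is mean FL3 (aggregate, 590 nm)/FL1 (monomer, 530 nm) fluorescence ratio; mean ± SD of three determinations.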

PC-3 [19] = test: Induction of apoptosis in human PC3 cells assessed as necrotic cells at 10 uM incubated for 24 hrs by annexin V-FITC and propidium iodide staining based flow cytometry analysis (reference value: 0.30 %); assay type: functional
LN-229 [20] = test: Antiproliferative activity against human LN229 cells assessed as reduction in cell viability at 10 uM incubated for 48 hrs in presence of Zn2+ ion by MTT assay; assay type: functional, cell-based
Procedure, shortened: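 LN229 and PC3 cells plated, then 24 h later given 10 µM compound with or without 15 µM ZnCl2, CuCl2, FeCl2 or FeCl3 for 48 h. Medium replaced, MTT (12 mM solution) added for 4 h, formazan dissolved in DMSO, absorbance read at 540 nm. Percent viable versus untreated; mean ± SD of three experiments in triplicate.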

[21] = Metal chelating activity assessed as Zn2+-compound complex formation at physiological pH 7.4 by quantum mechanical studies
Procedure, shortened: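 Zn2+ complexes modelled by DFT, B3LYP, gas phase. Basis set def2-SV(P), with MDF10 Stuttgart-Dresden effective core potential for Zn and Grimme dispersion correction. Vibrational frequencies and zero-point correction computed for each minimum.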

IC50 (MCF7): 3.13 µM
Activity [21]: > 99%
Structure (SMILES): CN(CCNCc1ccccn1)CCNCc1ccccn1
Activity (PC-3 [1]): 0.8%
Activity (JeKo-1): Active
Activity (LN-229 [2]): Active
Activity (U-87 MG [3]): Active
Activity (Z-138 [4]): Active
Activity (Homo sapiens): Active
Activity (PC-3 [5]): Active
Activity (PC-3 [6]): Active
Activity (LN-229 [7]): Active
IC50 (Z-138 [8]): 4.85 µM
IC50 (LN-229 [9]): 6.84 µM
IC50 (Fibroblast): 20.5 µM
Activity (Jurkat): Active
Activity (U-87 MG [10]): Active
Activity (LN-229 [11]): 22.1%
Activity (LN-229 [12]): 66.1%
Activity (LN-229 [13]): 20.2%
Activity (PC-3 [14]): 19.7%
Activity (LN-229 [15]): Active
Activity (PC-3 [16]): Active
Activity (SW480): Active
Activity (LN-229 [17]): Active
Activity (LN-229 [18]): Active
Activity (PC-3 [19]): 1.78%
Activity (LN-229 [20]): inactive

IC50 (MCF7): 3.19 µM
Activity [21]: > 99%
Structure (SMILES): c1ccc(CNCCN(CCNCc2ccccn2)Cc2ccc3ccccc3c2)nc1
Activity (PC-3 [1]): 0.63%
Activity (JeKo-1): Active
Activity (LN-229 [2]): Active
Activity (U-87 MG [3]): Active
Activity (Z-138 [4]): Active
Activity (Homo sapiens): Active
Activity (PC-3 [5]): Active
Activity (PC-3 [6]): Active
Activity (LN-229 [7]): Active
IC50 (Z-138 [8]): 3.07 µM
IC50 (LN-229 [9]): 6.3 µM
IC50 (Fibroblast): 29.7 µM
Activity (Jurkat): Active
Activity (U-87 MG [10]): Active
Activity (LN-229 [11]): 22.1%
Activity (LN-229 [12]): 74.7%
Activity (LN-229 [13]): 14.4%
Activity (PC-3 [14]): 17.2%
Activity (LN-229 [15]): 90%
Activity (PC-3 [16]): Active
Activity (SW480): Active
Activity (LN-229 [17]): Active
Activity (LN-229 [18]): Active
Activity (PC-3 [19]): 1.53%
Activity (LN-229 [20]): inactive

From ChEMBL document CHEMBL4376884, “Toward a Rational Design of Polyamine-Based Zinc-Chelating Agents for Cancer Therapies” (J Med Chem, 2020)
